In the library only some 1.2% were active in any assay of this set; here they are far more common.
Tn6 DDE FP: inhibitors of Tn6 peptide binding to human fibrin DD(E) | P02675 | Fibrin DD(E) TRITC-Tn6 fluorescence polarization displacement | inhibition, % at 8.3 µM | actives 0.21% (n = 370,000) | AID 720509;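 active means inhibition above a per-campaign cutoff: mean of compounds within control limits plus 3 SD, cut at about 15% in these data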;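 further: 0% = median of all compound wells on the plate and 100% = blocking peptide control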
Target sequence (P02675 whole entry, looked up): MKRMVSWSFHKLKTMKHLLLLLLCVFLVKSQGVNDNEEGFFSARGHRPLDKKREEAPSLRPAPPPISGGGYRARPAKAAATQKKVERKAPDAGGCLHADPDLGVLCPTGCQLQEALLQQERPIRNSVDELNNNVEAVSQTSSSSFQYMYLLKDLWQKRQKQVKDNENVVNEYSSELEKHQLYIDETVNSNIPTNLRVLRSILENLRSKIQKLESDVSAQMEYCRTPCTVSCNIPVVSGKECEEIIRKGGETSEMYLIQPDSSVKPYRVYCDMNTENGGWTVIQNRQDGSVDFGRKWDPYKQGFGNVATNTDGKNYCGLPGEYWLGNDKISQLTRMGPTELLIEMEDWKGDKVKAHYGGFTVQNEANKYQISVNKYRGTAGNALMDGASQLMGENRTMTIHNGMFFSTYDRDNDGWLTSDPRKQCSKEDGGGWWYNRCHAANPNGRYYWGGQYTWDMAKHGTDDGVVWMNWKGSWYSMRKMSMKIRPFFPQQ
CRFBP-R2 agonist: CRF-BP/CRF-R2 complex agonism; actives 0.46% (n = 350,000); HEK293 CRF-R2/CRF-BP, calcium dye fluorescence (FLIPR); percent of saturating CRF peptide response; activation, % at 13.2 µM;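 active means activation of at least 50%, plus an integration ratio under a set limit after plate pattern correction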;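 further: plate controls were neutral control wells without compound for no effect and CRF at EC100 for full effect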
CRFBP-R2 block: blocks CRF-induced signaling of the CRF-BP/CRF-R2 complex; HEK293 CRF-R2/CRF-BP, CRF-induced calcium fluorescence; AID 588475; actives 0.59% (n = 350,000); inhibition, % at 11.8 µM;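 active means inhibition of the ligand-induced calcium signal above about 50% at the single tested concentration, limit read from the data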
Tn7 DDE FP: disrupts Tn7 cyclic peptide binding to fibrin D-Dimer-E complex | P02675 | actives 0.13% (n = 370,000) | inhibition, % at 8.3 µM | AID 720508 | FP displacement of FITC-Tn7 peptide from fibrin DD(E); 0% = median of compound wells per plate;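 active means inhibition above the mean of compounds falling within the control limits plus 3 SD of them, cut at about 14% in these data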;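 further: 0% = plate median of compound wells and 100% = 10 µM Aha-Tn7 peptide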
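Test system: human clot-derived fibrin DD(E) complex / Quantity: 2 µM final DD(E) protein / Incubation: 10 min plus 3 h, room temperature / Measured by: fluorescence polarization / Benchmarks: high control of 10 µM Aha-Tn7 peptide / Replicates: singlicate testing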
* marks the source's active call; other numbers are inactive results; i = inactive; . = no result given.

SMILES | Tn6 DDE FP | CRFBP-R2 agonist | CRFBP-R2 block | Tn7 DDE FP
COC(=O)c1cc(C)ccc1/C=C1/Cc2c(C)cc(C)cc2C1=O | 8 | 3 | 28 | -4
CC1(c2ccc(OC(F)F)cc2)NC(=O)N(/N=C/c2c(O)ccc3ccccc23)C1=O (stereo not drawn) | 4 | 87* | -122 | 4
O=C(CSc1ccccc1)N(c1ccc(Br)cc1)c1nccs1 | -5 | 0 | 50* | -4
CC(=O)Nc1c(-c2ccc(C)cc2)nc2ncccn12 | 1 | . | . | -3
O=C(CN1CCOCC1)N(c1ccccc1)c1ccc2ccccc2c1 | -4 | 9 | -12 | 0
CC1(C)c2[nH]c3ccccc3c2C[C@H]2C(=O)N(Cc3ccc(F)cc3)C(=O)N21 | -1 | 6 | -17 | -4
O=C(CC(c1ccccc1)c1ccccc1O)NCc1ccco1 (stereo not drawn) | -8 | -2 | 6 | 0
S=c1[nH]nc(-c2cccc(Cl)c2)n1/N=C/c1ccco1 | . | -1 | -21 | .
CC(C)NC(=O)C1CCN(C2CCN(CC3CC=CCC3)CC2)CC1 (stereo not drawn) | 2 | -2 | 18 | 0
COc1ccc(NC(=O)c2ccccc2NC(=O)c2ccco2)c(OC)c1 | -4 | -2 | -7 | 7
COc1ccc(NC(=O)CCN2CCCCCC2)cc1 | 8 | 0 | 80* | -1
COc1cc(C=C2C(=O)c3ccccc3C2=O)ccc1O | -1 | -1 | 26 | 2
CCOC(=O)Cn1cc(CN2CCS(=O)(=O)N(Cc3ccc(Cl)cc3)C(C(=O)OC)C2)nn1 (stereo not drawn) | -8 | . | . | -4
C(#CC1=CCCCC1)CNCc1ccccc1 | -4 | . | . | 1
Cc1ccc(NS(=O)(=O)c2ccc(C(=O)N3CC(C)OC(C)C3)cc2)cc1 (stereo not drawn) | 6 | 83* | -29 | -3
COc1cc(OC)cc(C(=O)NCc2ccc3c(c2)cc(C)n3C)c1 | 2 | 1 | -1 | 0
CCc1nnc(NC(=O)CCC(=O)N2CCN(Cc3cc(Cl)ccc3OC)CC2)s1 | -12 | 1 | 106* | -3
CC1(Cc2ccc3c(c2)OCO3)NC(=O)NC1=O (stereo not drawn) | -8 | -3 | 56* | 0
Oc1ccccc1OCc1nc2ccccc2s1 | -4 | -2 | 10 | 2
CCCCNC(=O)CCn1c(=O)c2ccccc2n(Cc2ccccc2C)c1=O | -8 | -2 | 65* | 0
C=CCN1C[C@@H](COCc2ccccc2)Oc2cc(F)ccc2S1(=O)=O | -13 | . | . | 6
COc1ccc(OCC(=O)Nc2ccc(C(=O)Nc3ccccc3C(=O)O)cc2)cc1 | -2 | 2 | -3 | 4
Cc1sc2ncnc(OCC(=O)NC(C)C)c2c1C | 2 | 10 | 90* | 2
CN(C(=O)CN1C(=O)/C(=C/c2ccccc2Cl)SC1=S)C1CCS(=O)(=O)C1 (stereo not drawn) | -5 | 6 | 53* | 0
CCOC(=O)c1c(-c2ccccc2)oc2ccc(OC(C)C(=O)O)cc12 (stereo not drawn) | -4 | -1 | 52* | -10
SMILES | Tn6 DDE FP | CRFBP-R2 agonist | CRFBP-R2 block | Tn7 DDE FP
N#Cc1ccc(OC[C@@H](O)CN2CCC(C(O)(c3ccccc3)c3ccccc3)CC2)cc1F | 4 | . | . | -7
CNCC(=O)O | 6 | -1 | 77* | 2
COc1cc(SC)ccc1C(=O)Nc1ccc(Br)cn1 | -2 | 3 | -3 | -1
CC1(C)CC(NCCN2CCN(C3=CC(=C(C#N)C#N)CC(C)(C)C3)CC2)=CC(=C(C#N)C#N)C1 | 5 | -1 | -5 | 0
CCCNCCC(c1ccco1)c1ccccc1OC (stereo not drawn) | 4 | 0 | 56* | 5
O=C(NCc1ccc(F)cc1)C(=O)NCC1OCCN1C(=O)c1ccc(Cl)cc1 (stereo not drawn) | -2 | -5 | 60* | -3
Cc1cc(F)ccc1S(=O)(=O)NCC1CC2CCC1C2 (stereo not drawn) | 6 | 87* | -93 | 0
CN1C(=O)c2cccc3c(N(C)C)ccc(c23)C1=O | 6 | 55* | -44 | -1
CCN(CC)c1ccc(/C=C(/C#N)c2nc3ccccc3[nH]2)c(OC(C)C)c1 | 1 | 158* | -219 | -3
COC(=O)C[C@@H]1C[C@@H]2c3cc(NS(=O)(=O)c4ccccc4)ccc3O[C@@H]2[C@@H](CO)O1 | 4 | 0 | 3 | 2
CSCCC(NC(=O)c1cccc(S(=O)(=O)N2CCN(C(C)=O)CC2)c1)c1nc2ccccc2[nH]1 (stereo not drawn) | -4 | 1 | -1 | -3
COc1cc(/C=C2/CC/C(=C/c3ccc(O)c(OC)c3)C2=O)ccc1O | -4 | 167* | -132 | -11
O=C(/C=C/c1ccc(O)cc1)c1ccccc1 | -2 | 0 | -24 | -2
COc1ccc(CC(=O)O/N=C(\N)c2ccc(OC)cc2)cc1 | 5 | 0 | 14 | 2
O=C(O)c1cc([N+](=O)[O-])ccc1N1CCCCC1 | -5 | -3 | -3 | 3
CCCNC(=O)C1CC(=O)N(c2ccc(OCC)cc2)C1 (stereo not drawn) | -1 | -4 | 56* | -10
COc1ccc2sc(-c3ccc(S(C)(=O)=O)cc3)c(C(=O)NCCc3c[nH]c4ccccc34)c2c1 | -4 | -1 | 63* | -3
C=CCN1C(=O)c2ccc(C(=O)Nc3ccccn3)cc2C1=O | 3 | 1 | 5 | -3
COc1ccc(/C=C2/SC(=S)N(NS(=O)(=O)c3ccccc3)C2=O)cc1 | -9 | 0 | 46 | 2
Cc1ccc(C(CC(=O)O)NC(=O)c2ccc(S(=O)(=O)N3CC(C)OC(C)C3)cc2)cc1 (stereo not drawn) | -4 | 0 | 2 | 3
COC(=O)c1ccc(CNC(=O)COC(=O)CC23CC4CC(CC(Br)(C4)C2)C3)cc1 | 10 | 1 | 51* | -6
O=C(Cc1ccc(-n2cccc2)cc1)N1CCN(c2ccccc2F)CC1 | -4 | -4 | 53* | -2
Cc1ccc(/C=N/n2c(-c3cccc(Cl)c3)n[nH]c2=S)o1 | 8 | 0 | 83* | -2
O=C(O)c1cnc(-c2ccccc2)nc1Sc1cccc(Cl)c1 | 7 | 0 | 16 | -7
C[C@]12c3[nH]c4ccccc4c3CCN1C(=O)C(CC(=O)NCC13CC4CC(CC(C4)C1)C3)C[C@@H]2C(=O)N1CCCCC1 (stereo partly drawn) | 0 | 4 | -9 | -5
Cn1c(-c2c(N)n(CCc3ccccc3)c3nc4ccccc4nc23)nc2ccccc21 | . | 51* | -155 | .
COc1cc(/C=C2\SC(=S)N(NC(=O)c3ccc(O)c(OC)c3)C2=O)ccc1O | -16 | 31 | -42 | -11
CCc1noc(C)c1C(=O)N1CCSC1=Nc1cccc(Cl)c1C | -2 | -3 | 71* | 4
O=C(/C=C/c1ccc2ccccc2n1)N1CCN(c2ccccc2)CC1 | 6 | 0 | 75* | 3

Screens as filed in PubChem.
